HIV Env fusion: blocks HIV Env-driven cell-cell fusion; HeLa-JRFL Env/CEM21 cell fusion, luciferase; inhibition, % at 12.3 µM; 360,000 tested, 1.1% active; AID 651610;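 active = mean replicate inhibition score of at least 50 and every replicate individually at or above 50; inconclusive = only one of the two criteria met; inactive = mean below 50 and not all replicates reaching 50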;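 also: 0% = plate neutral controls and 100% = maraviroc near 300 nM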
Ecoli rRNA inh: inhibits bacterial ribosomal RNA function over humanized ribosomes; AID 720706; 350,000 tested, 1.6% active; GFP signal change (wild-type ribosome), % (concentration not given with the values); E. coli WT GFP vs humanized-ribosome RFP mutants, fluorescence, 24 h; active compounds read low; DMSO median 0, no signal -100;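 active = significant combined selectivity score with lowered wild-type GFP, culture density cut under 30%, mutant RFP and density less affected; inactive = any of these conditions unmet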
FN deposit inh: fibronectin deposition inhibition; inhibition, % at 12.6 µM; 350,000 tested, 0.086% active; AH1F fibroblasts, Alexa488-fibronectin deposition fluorescence, overnight;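 active = mean inhibition across replicates of 30% or more, regardless of how many single replicates reach that level; inconclusive = mean under 30% yet at least half of replicates reach 30%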;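 also: positive control wells lacked labelled fibronectin entirely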
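test system = AH1F fibroblasts assembling fluorescent fibronectin matrix | quantity = 10000 AH1F cells per well | buffer or medium = DMEM plus 2% serum, read in PBS | doses = single dose, pinned | incubation = 1 h cell attachment, overnight exposure to compound and label | detection = fluorescence at 485 nm excitation, 525 nm emission | read-out basis = inhibition from reduced deposited-fibronectin fluorescence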
PGC1a acetyl inh: PGC1a acetylation modulation, inhibitor mode. 350,000 tested, 0.17% active. U2OS PGC1a acetylation, AlphaScreen anti-acetyl-lysine; with virally co-expressed GCN5 acetyltransferase. inhibition, % at 15.6 µM;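 active = every replicate shows inhibition of at least 40%; inconclusive = mean inhibition at least 40% but some replicate below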;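 also: 0% = neutral control wells and 100% = positive control wells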
DENV2 CPE rescue: protects cells from dengue virus 2 cytopathic effect | DENV2-infected cells, cytopathic effect rescue, plate reader | CPE inhibition, % at 9.99 µM | 350,000 tested, 1.7% active; in the data active = CPE inhibition above about 20%, passing the limit was not always enough; inconclusive = no clear call, values can overlap the other calls; tested in BHK-21 cells;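 also: 0% = median of neutral control wells and 100% = median of positive control wells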
PglD DTNB: blocks C. jejuni PglD acetyltransferase activity. purified PglD enzyme, DTNB colorimetric CoA detection. inhibition, % at 12.5 µM. 360,000 tested, 0.098% active. AID 602405; in the data active = inhibition above about 16%, passing the limit was not always enough; inconclusive = no clear call, values can overlap the other calls
Numbers without * were called inactive; ? = inconclusive; · = no result given; ! = not active in a repeat; [ ] = another dose, or the depositor's remark. Shown are actives, neighbours in structure and some others; about 3.5% of the full set was active somewhere.

SMILES	HIV Env fusion	Ecoli rRNA inh	FN deposit inh	PGC1a acetyl inh	DENV2 CPE rescue	PglD DTNB
Cc1csc(NC(=O)CSc2ncc(-c3ccccc3)[nH]2)n1	9	-23	-2	·	-8	4
Cc1noc(C)c1S(=O)(=O)Nc1ccc2c(c1)C(=O)N([C@H](C)CO)C[C@@H](C)[C@H](CN(C)C)O2	·	2	-5	-3	4	1
C[C@@H]1CN([C@H](C)CO)C(=O)Cc2cc(NC(=O)CCN3CCOCC3)ccc2O[C@@H]1CN(C)S(=O)(=O)c1cn(C)cn1	3[16.7 µM]	-1	·	5	22*	3
CCNC(=O)C[C@H]1CC[C@@H](NS(=O)(=O)c2ccc(F)cc2)[C@@H](CO)O1	-210[16.7 µM]	2	4	1	-4	1
C[C@H]1CCCCO[C@H](CN(C)C(=O)Nc2ccc(C(F)(F)F)cc2)[C@@H](C)CN([C@@H](C)CO)C(=O)c2cc(NC(=O)c3ccncc3)ccc2O1	56*[16.7 µM]	-1	2	9	-1	0
CCCNC(=O)N1CC2(CCN(CC3CCCC3)CC2)c2c([nH]c3cc(OC)ccc23)[C@@H]1CO	·	4	·	·	30*	·
CN(C)CC#Cc1ccc([C@@H]2[C@H](CO)N3C(=O)CN(C(=O)c4cccnc4)C[C@@H]23)cc1	·	0	·	4	-3	·
CCc1ccc(OCC(=O)NNC(=O)C2CCC2)cc1	64*	4	6	·	6	-3
CC[C@]1(C(=O)OC)[C@H]2C(=O)N(Cc3ccccc3)C(=O)[C@H]2[C@H]2CN=C(SCc3ccc(C)cc3)N21	69*	-35	-6	-12	-8	-2
Cc1ccc(NC(=O)c2ccc(S(=O)(=O)N3CC(C)CC(C)C3)cc2)cc1S(=O)(=O)N1CCOCC1 (stereo not given)	14	6	10	·	46*	0
COC(=O)c1cccc(NC(=O)c2ccc(OC)c(Cl)c2)c1	10	-30*	·	-19	·	1
Cc1noc(C)c1S(=O)(=O)N(C)C[C@H]1Oc2ccc(NC(=O)C3CC3)cc2CC(=O)N([C@@H](C)CO)C[C@H]1C	0[16.7 µM]	2	·	4	4	0
CCCNC(=O)Nc1ccc2c(c1)C(=O)N(C)C[C@@H](OC)[C@@H](C)CN(CCC(F)(F)F)[C@@H](C)CO2	·	1	21	-3	·	·
COc1ccc2c(c1)OC[C@H]1[C@H]2N2C(=O)CN(Cc3ccc(Cl)cc3)C(=O)[C@@]2(C)[C@H]1c1ccccc1	73*	7	9	-9	-16	2
N#C[C@@H]1[C@H](c2ccccc2-c2ccccc2)[C@@H](CO)N1C(=O)NC1CCCCC1	·	-3	-5	-1	45*	·
C[C@H](CO)N1C[C@H](C)[C@H](CN(C)Cc2ccc(Cl)c(Cl)c2)Oc2ccc(NC(=O)C3CCCCC3)cc2C1=O	·	-1	·	2	4	6
O=C(CN1CCOCC1)N[C@@H]1CC[C@@H](CCn2cc(C3CCCC3)nn2)O[C@@H]1CO	·	-3	-8	-1	-3	·
C[C@H](O)[C@@H]1CN2CCc3c([nH]c4ccc(-c5ccc6c(c5)OCO6)cc34)[C@@H]2C[C@@H]1N(C)C(=O)NC1CCCCC1	-12	-52*	-2	-23	3	·
COc1ccc(S(=O)(=O)Nc2ccc3c(c2)C(=O)N([C@@H](C)CO)C[C@@H](C)[C@H](CN(C)S(=O)(=O)c2ccc(Cl)cc2)O3)cc1	-5[16.7 µM]	-5	·	-12	85*	5
CCCNC(=O)C[C@@H]1CC[C@H]2[C@@H](COc3ccc(NC(=O)c4cccc(C(F)(F)F)c4)cc3C(=O)N2C)O1	25[16.7 µM]	0	-13	1	24*	-1
CCOC(=O)c1cc([N+](=O)[O-])sc1NC(=O)c1ccc(S(=O)(=O)N2CC3(C)CC2CC(C)(C)C3)cc1 (stereo not given)	43	1	-4	-6	30*	·
C[C@H]1CN([C@@H](C)CO)C(=O)c2ccccc2-c2ccccc2CO[C@@H]1CN(C)C(=O)Cc1ccccc1	44[16.7 µM]	-2	-14	-13	0	-2
COc1ccc(CC(=O)NCC2CCCN(Cc3ccc(OC(F)(F)F)cc3)C2)cc1 (stereo not given)	21	·	0	-25	20*	-3
CO[C@H]1CN(C)C(=O)c2ccc(NC(=O)NC(C)C)cc2OC[C@@H](C)N(C)C[C@@H]1C	-2[16.7 µM]	3	-2	-3	6	-2
Cc1[nH]c2ccccc2c1/C=N/NC(=O)c1ccccc1	-2	1	9	·	-3	·
SMILES	HIV Env fusion	Ecoli rRNA inh	FN deposit inh	PGC1a acetyl inh	DENV2 CPE rescue	PglD DTNB
COC(=O)[C@@H](Cc1ccccc1)NC(=O)[C@H]1O[C@@H](n2cnc3c(N)ncnc32)[C@H](O)[C@@H]1O	12	6	-3	-4	-3	2
C[C@@H]1CN([C@H](C)CO)C(=O)c2cc(NC(=O)Nc3ccc4c(c3)OCO4)ccc2O[C@@H](C)CCCCO[C@@H]1CN(C)C(=O)Cc1ccccc1	6[16.7 µM]	-1	·	-6	3	-1
COc1ccccc1NC(=O)N1CCCCN2[C@H](CO)[C@@H](c3ccc(C#CC4CCCC4)cc3)[C@@H]2C1	·	4	·	0	36*	-4
COc1ccc(S(=O)(=O)NCc2ccco2)c2ccccc12	·	-26*	4	-8	-3	4
Cc1ccc(C(=O)c2ccc([N+](=O)[O-])cc2)cc1	·	·	·	-1	·	4
CCN(CC)S(=O)(=O)c1ccc2c(c1)nc(CCC(=O)OCC(=O)Nc1c(F)cccc1F)n2C	·	-4	-5	·	45*	·
Cc1nnc(NC(=O)C2CCCC2)s1	-1	4	11	2	2	-3
O=C(Nc1ccccc1)N1CCCCN2[C@H](C1)[C@@H](c1ccc(-c3ccccc3F)cc1)[C@@H]2CO	·	-35	·	-3	33*	-2
C/C=C/c1ccc([C@@H]2[C@@H](CO)N(C(C)=O)[C@H]2CN(C)S(C)(=O)=O)cc1	·	2	5	6	1	-2
CN(C)C(CNC(=O)c1cc(S(=O)(=O)N2CCOCC2)ccc1Cl)c1cccs1 (stereo not given)	·	1	·	·	2	7
CN1C(=O)c2cc(NC(=O)c3cnccn3)ccc2OC[C@H]2O[C@H](CC(=O)NC3CCC3)CC[C@@H]21	·	-1	19	2	-3	0
Nc1[nH]c(C(=O)c2ccccc2)c(-c2ccccc2Cl)c1C(=O)c1ccccc1	22	-27*	-11	·	7	·
COc1ccc(CN(C)C[C@@H]2OCCCC[C@H](C)Oc3ccc(NC(=O)Cc4ccccc4)cc3C(=O)N([C@H](C)CO)C[C@@H]2C)cc1	-30[16.7 µM]	-1	·	-5	27*	1
COc1ccc(S(=O)(=O)Nc2ccc3c(c2)C(=O)N([C@H](C)CO)C[C@H](C)[C@H](CN(C)C(=O)CCCN(C)C)OCCCC[C@H](C)O3)cc1	-14[16.7 µM]	1	·	4	22*	1
Cc1cc(C)c([C@@H]2C[C@H]3CN(C4CCCC4)C(=O)[C@]34CCCN24)c(-n2cccn2)c1	-63	6	38*	1	1	7
